Source: ChEMBL document CHEMBL1153560, “In vitro activities of doripenem and six comparator drugs against 423 aerobic and anaerobic bacterial isolates from infected diabetic foot wounds” (2008)

How the values were obtained:
Format in all cases: functional
[Clostridium] innocuum [1] = Antibacterial activity against Clostridium innocuum isolated from patient with diabetic foot infection after 44 to 48 hrs by agar dilution method
Outline: (§1)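 CLSI M11-A7 agar dilution: serial twofold drug dilutions made on the test day and added to molten agar. Spots of 10^5 CFU were applied by replicator, with drug-free control plates inoculated before and after each set. Incubation was 44 to 48 h at 37°C in an anaerobic chamber. MIC was the lowest concentration giving no growth or a marked change in growth versus controls.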

Porphyromonas somerae = experiment: Antibacterial activity against Porphyromonas somerae isolated from patient with diabetic foot infection assessed as percent resistant isolates after 44 to 48 hrs by agar dilution method
Outline: (§2)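 Agar dilution per CLSI M11-A7. Twofold drug dilutions made on the test day and added to molten agar. Replicator-applied inoculum of 10^5 CFU/spot. Drug-free control plates inoculated before and after each drug set. Incubation at 37°C for 44 to 48 h, anaerobic chamber. MIC taken as the lowest concentration giving no growth or a marked change in growth versus controls.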

Anaerococcus tetradius [2] = experiment: Antibacterial activity against Anaerococcus tetradius isolated from patient with diabetic foot infection after 44 to 48 hrs by agar dilution method; outline: as §1
[3] = test system: Clostridium malenominatum; experiment: Antibacterial activity against Clostridium malenominatum isolated from patient with diabetic foot infection after 44 to 48 hrs by agar dilution method; outline: as §1
Clostridium perfringens = experiment: Antibacterial activity against Clostridium perfringens isolated from patient with diabetic foot infection after 44 to 48 hrs by agar dilution method; outline: as §2
[4] = test system: Bacteroides thetaiotaomicron; experiment: Antibacterial activity against Bacteroides thetaiotaomicron isolated from patient with diabetic foot infection after 44 to 48 hrs by agar dilution method; outline: as §1
Parvimonas micra = experiment: Antibacterial activity against Peptostreptococcus micros isolated from patient with diabetic foot infection assessed as percent resistant isolates after 44 to 48 hrs by agar dilution method; outline: as §2
Parabacteroides merdae = experiment: Antibacterial activity against Parabacteroides merdae isolated from patient with diabetic foot infection after 44 to 48 hrs by agar dilution method; outline: as §1
Anaerococcus prevotii = experiment: Antibacterial activity against Anaerococcus prevotii isolated from patient with diabetic foot infection assessed as percent resistant isolates after 44 to 48 hrs by agar dilution method; outline: as §2
Anaerococcus tetradius [5] = experiment: Antibacterial activity against Anaerococcus tetradius isolated from patient with diabetic foot infection assessed as percent resistant isolates after 44 to 48 hrs by agar dilution method; outline: as §2
Cutibacterium acnes [6] = experiment: Antibacterial activity against Propionibacterium acnes isolated from patient with diabetic foot infection assessed as percent resistant isolates after 44 to 48 hrs by agar dilution method; outline: as §2
[7] = test system: Anaerocolumna aminovalerica; experiment: Antibacterial activity against Clostridium aminovalericum isolated from patient with diabetic foot infection after 44 to 48 hrs by agar dilution method; outline: as §1
Lacrimispora sphenoides = experiment: Antibacterial activity against Clostridium sphenoides isolated from patient with diabetic foot infection after 44 to 48 hrs by agar dilution method; outline: as §1
Anaerococcus vaginalis [8] = experiment: Antibacterial activity against Anaerococcus vaginalis isolated from patient with diabetic foot infection after 44 to 48 hrs by agar dilution method; outline: as §1
[Clostridium] innocuum [9] = Antibacterial activity against Clostridium innocuum isolated from patient with diabetic foot infection assessed as percent resistant isolates after 44 to 48 hrs by agar dilution method; outline: as §2
Bacteroides fragilis [10] = experiment: Antibacterial activity against Bacteroides fragilis isolated from patient with diabetic foot infection after 44 to 48 hrs by agar dilution method; outline: as §1
[11] = test system: Anaerocolumna aminovalerica; experiment: Antibacterial activity against Clostridium aminovalericum isolated from patient with diabetic foot infection assessed as percent resistant isolates after 44 to 48 hrs by agar dilution method; outline: as §2
[12] = test system: Peptostreptococcus anaerobius; experiment: Antibacterial activity against Peptostreptococcus anaerobius isolated from patient with diabetic foot infection after 44 to 48 hrs by agar dilution method; outline: as §1
[13] = test system: Clostridium malenominatum; experiment: Antibacterial activity against Clostridium malenominatum isolated from patient with diabetic foot infection assessed as percent resistant isolates after 44 to 48 hrs by agar dilution method; outline: as §2
Bacteroides uniformis = experiment: Antibacterial activity against Bacteroides uniformis isolated from patient with diabetic foot infection after 44 to 48 hrs by agar dilution method; outline: as §1
Finegoldia magna = experiment: Antibacterial activity against Finegoldia magna isolated from patient with diabetic foot infection after 44 to 48 hrs by agar dilution method; outline: as §1
Prevotella bivia [14] = experiment: Antibacterial activity against Prevotella bivia isolated from patient with diabetic foot infection after 44 to 48 hrs by agar dilution method; outline: as §1
[15] = test system: Peptoniphilus asaccharolyticus; experiment: Antibacterial activity against Peptoniphilus asaccharolyticus isolated from patient with diabetic foot infection assessed as percent resistant isolates after 44 to 48 hrs by agar dilution method; outline: as §2
Bacteroides fragilis [16] = experiment: Antibacterial activity against Bacteroides fragilis isolated from patient with diabetic foot infection assessed as percent resistant isolates after 44 to 48 hrs by agar dilution method; outline: as §2
[17] = test system: Porphyromonas asaccharolytica; experiment: Antibacterial activity against Porphyromonas asaccharolyticus isolated from patient with diabetic foot infection after 44 to 48 hrs by agar dilution method; outline: as §1
Clostridium cadaveris = experiment: Antibacterial activity against Clostridium cadaveris isolated from patient with diabetic foot infection assessed as percent resistant isolates after 44 to 48 hrs by agar dilution method; outline: as §2
Bacteroides ovatus = experiment: Antibacterial activity against Bacteroides ovatus isolated from patient with diabetic foot infection after 44 to 48 hrs by agar dilution method; outline: as §1
[18] = test system: Porphyromonas asaccharolytica; experiment: Antibacterial activity against Porphyromonas asaccharolyticus isolated from patient with diabetic foot infection assessed as percent resistant isolates after 44 to 48 hrs by agar dilution method; outline: as §2
Cutibacterium acnes [19] = experiment: Antibacterial activity against Propionibacterium acnes isolated from patient with diabetic foot infection after 44 to 48 hrs by agar dilution method; outline: as §1
Anaerococcus vaginalis [20] = experiment: Antibacterial activity against Anaerococcus vaginalis isolated from patient with diabetic foot infection assessed as percent resistant isolates after 44 to 48 hrs by agar dilution method; outline: as §2
[21] = test system: Peptostreptococcus anaerobius; experiment: Antibacterial activity against Peptostreptococcus anaerobius isolated from patient with diabetic foot infection assessed as percent resistant isolates after 44 to 48 hrs by agar dilution method; outline: as §2
[22] = test system: Enterocloster clostridioformis; experiment: Antibacterial activity against Clostridium clostridioforme isolated from patient with diabetic foot infection after 44 to 48 hrs by agar dilution method; outline: as §1
Bacteroides stercoris = experiment: Antibacterial activity against Bacteroides stercoris isolated from patient with diabetic foot infection assessed as percent resistant isolates after 44 to 48 hrs by agar dilution method; outline: as §2
[23] = test system: Parabacteroides distasonis; experiment: Antibacterial activity against Parabacteroides distasonis isolated from patient with diabetic foot infection after 44 to 48 hrs by agar dilution method; outline: as §1
[24] = test system: Peptoniphilus asaccharolyticus; experiment: Antibacterial activity against Peptoniphilus asaccharolyticus isolated from patient with diabetic foot infection after 44 to 48 hrs by agar dilution method; outline: as §1
Prevotella bivia [25] = experiment: Antibacterial activity against Prevotella bivia isolated from patient with diabetic foot infection assessed as percent resistant isolates after 44 to 48 hrs by agar dilution method; outline: as §2
[26] = test system: Bacteroides thetaiotaomicron; experiment: Antibacterial activity against Bacteroides thetaiotaomicron isolated from patient with diabetic foot infection assessed as percent resistant isolates after 44 to 48 hrs by agar dilution method; outline: as §2

CCC[C@@H]1C[C@@H](C(=O)N[C@@H]([C@H]2O[C@H](SC)[C@H](O)[C@@H](O)[C@H]2O)[C@H](C)Cl)N(C)C1 [CLINDAMYCIN]
0.5 µg/mL: MIC50 ([Clostridium] innocuum [1]) | MIC50 [3] | MIC50 [7] | MIC50 (Lacrimispora sphenoides) | MIC50 (Bacteroides fragilis [10]) | MIC90 [12] | MIC50 (Finegoldia magna) | MIC50 [22]
64 µg/mL: MIC90 (Anaerococcus tetradius [2]) | MIC90 (Anaerococcus vaginalis [8]) | MIC90 [17]
1 µg/mL: MIC50 (Clostridium perfringens) | MIC90 (Clostridium perfringens)
20%: Activity (Bacteroides stercoris) | Activity [26]
16 µg/mL: MIC90 ([Clostridium] innocuum [1]) | MIC90 [3] | MIC90 [7] | MIC90 (Lacrimispora sphenoides) | MIC90 [22]
12%: Activity (Porphyromonas somerae) | Activity [18]
≤ 0.03 µg/mL: MIC50 (Prevotella bivia [14]) | MIC50 [17] | MIC50 (Cutibacterium acnes [19])
2 µg/mL: MIC50 [4] | MIC50 (Parabacteroides merdae) | MIC90 (Bacteroides fragilis [10]) | MIC50 (Bacteroides uniformis) | MIC90 (Finegoldia magna) | MIC50 (Bacteroides ovatus) | MIC90 (Cutibacterium acnes [19]) | MIC50 [23]
23%: Activity ([Clostridium] innocuum [9]) | Activity [11] | Activity [13] | Activity (Clostridium cadaveris)
0%: Activity (Parvimonas micra) | Activity (Cutibacterium acnes [6]) | Activity [21]
0.125 µg/mL: MIC50 (Anaerococcus tetradius [2]) | MIC50 (Anaerococcus vaginalis [8]) | MIC50 [12] | MIC50 [24]
18%: Activity (Anaerococcus prevotii) | Activity (Anaerococcus tetradius [5]) | Activity (Anaerococcus vaginalis [20])
10%: Activity (Bacteroides fragilis [16])
21%: Activity (Prevotella bivia [25])
> 64 µg/mL: MIC90 [4] | MIC90 (Parabacteroides merdae) | MIC90 (Bacteroides uniformis) | MIC90 (Prevotella bivia [14]) | MIC90 (Bacteroides ovatus) | MIC90 [23] | MIC90 [24]
25%: Activity [15]

C[C@@H](O)[C@H]1C(=O)N2C(C(=O)O)=C(S[C@@H]3CN[C@H](CNS(N)(=O)=O)C3)[C@H](C)[C@H]12 [DORIPENEM]
0%: Activity (Porphyromonas somerae) | Activity (Parvimonas micra) | Activity (Anaerococcus prevotii) | Activity (Anaerococcus tetradius [5]) | Activity (Cutibacterium acnes [6]) | Activity ([Clostridium] innocuum [9]) | Activity [11] | Activity [13] | Activity [15] | Activity (Bacteroides fragilis [16]) | Activity (Clostridium cadaveris) | Activity [18] | Activity (Anaerococcus vaginalis [20]) | Activity [21] | Activity (Bacteroides stercoris) | Activity (Prevotella bivia [25]) | Activity [26]
0.25 µg/mL: MIC50 [4] | MIC50 (Parabacteroides merdae) | MIC50 (Bacteroides fragilis [10]) | MIC90 (Bacteroides fragilis [10]) | MIC90 [12] | MIC50 (Bacteroides uniformis) | MIC50 (Bacteroides ovatus) | MIC50 [23]
≤ 0.015 µg/mL: MIC50 (Anaerococcus tetradius [2]) | MIC50 (Clostridium perfringens) | MIC50 (Anaerococcus vaginalis [8]) | MIC50 [17] | MIC50 [24]
0.03 µg/mL: MIC90 (Clostridium perfringens) | MIC90 [17]
0.06 µg/mL: MIC50 ([Clostridium] innocuum [1]) | MIC90 (Anaerococcus tetradius [2]) | MIC50 [3] | MIC50 [7] | MIC50 (Lacrimispora sphenoides) | MIC90 (Anaerococcus vaginalis [8]) | MIC50 [12] | MIC50 (Finegoldia magna) | MIC50 (Prevotella bivia [14]) | MIC50 (Cutibacterium acnes [19]) | MIC50 [22] | MIC90 [24]
1 µg/mL: MIC90 ([Clostridium] innocuum [1]) | MIC90 [3] | MIC90 [4] | MIC90 (Parabacteroides merdae) | MIC90 [7] | MIC90 (Lacrimispora sphenoides) | MIC90 (Bacteroides uniformis) | MIC90 (Bacteroides ovatus) | MIC90 [22] | MIC90 [23]
0.125 µg/mL: MIC90 (Finegoldia magna) | MIC90 (Prevotella bivia [14]) | MIC90 (Cutibacterium acnes [19])
